Results collected from several papers.
Each line is one published result; the experiments were not run side by side. In brackets after ≈: the same amount, converted by molar mass.

Structure (SMILES)	tested on	assay	system	conditions	endpoint	result
O=c1[nH]cc(F)c(=O)[nH]1	Shigella dysenteriae	microbial growth, broth dilution		24 h	MIC	4 µg/mL
CCN1CCN(c2cc3c(cc2F)c(=O)c(C(=O)O)cn3C2CC2)CC1	Salmonella enterica	microbial growth	CHOLERAESUIS	20 h, pH 7	MIC	0.0625 µg/mL
Cc1cc(Cc2ccccc2)n(O)c(=O)c1	Cryptococcus gattii	microbial growth			MIC80	1.7 µM (≈ 0.366 µg/mL)
C[C@H]1O[C@@H](O[C@H]2[C@@H](O)C[C@H](O[C@H]3[C@@H](O)C[C@H](O[C@H]4CC[C@@]5(C)[C@H](CC[C@@H]6[C@@H]5C[C@@H](O)[C@]5(C)[C@@H](C7=CC(=O)OC7)CC[C@]65O)C4)O[C@@H]3C)O[C@@H]2C)C[C@H](O)[C@@H]1O	ReNcell VM	cell growth or viability		24 h	IC50	~560 nM
COC[C@H](NC(=O)OCc1ccccc1)C(=O)N[C@@H](Cc1ccccc1)C(=O)N[C@@H](CC(C)C)C(=O)C(=O)Nc1ccccc1	RPMI-8226	cell growth or viability, MTS		72 h	IC50	437 nM
CCC1(c2ccc(N)cc2)CCC(=O)NC1=O (centres unmarked)	OVCAR-3	cell growth or viability, CCK-8		48 h	IC50	> 50000 nM
O=c1c(O)c(-c2ccc(O)c(O)c2)oc2cc(O)cc(O)c12	Salmonella enterica	microbial growth	TYPHI		IC50	80100 nM
O=C1NN=C(N=Cc2ccc(O)c(O)c2)C1=NNn1c(-c2ccccc2)nc2ccccc2c1=O	Salmonella enterica	microbial growth, broth dilution	PARATYPHI	24 h	MIC	53.5 µM
O=c1cccc(C2CCCCC2)n1O	Cryptococcus gattii	microbial growth			MIC80	1.7 µM (≈ 0.329 µg/mL)
O=C(N[C@H](CO)[C@H](O)c1ccc([N+](=O)[O-])cc1)C(Cl)Cl	Salmonella enterica	microbial growth	CHOLERAESUIS	20 h, pH 7.2	MIC	4 µg/mL
CCCCCCCCCCCC(=O)OC[C@H]1O[C@@H](n2cc(C)c(=O)[nH]c2=O)C[C@@H]1O	Bacillus cereus	microbial killing, broth dilution			MBC	8 µg/mL (≈ 18.8 µM)
CC(C)C[C@H](NC(=O)OCc1ccccc1)C(=O)N[C@@H](CC(C)C)C(=O)N[C@@H](CC(C)C)C(=O)C(=O)Nc1cccc2c1CCC2	RPMI-8226	cell growth or viability, MTS		72 h	IC50	65.9 nM
CCCCCCCCCCCC(=O)OC[C@H]1O[C@@H](n2cc(C)c(=O)[nH]c2=O)C[C@@H]1OC(=O)c1ccc(C(C)(C)C)cc1	Bacillus cereus	microbial growth, broth dilution			MIC	2 µg/mL
COc1cc(Cc2cnc(N)nc2N)cc(OC)c1OC	Shigella dysenteriae	microbial growth, broth dilution		24 h	MIC	16 µg/mL
Cc1cc(C2CCCCC2)n(O)c(=O)c1	Cryptococcus gattii	microbial growth			MIC80	2.3 µM (≈ 0.477 µg/mL)
CC1=NN(CNc2ccc(O)cc2)C(=O)C1=NNn1c(-c2ccccc2)nc2ccccc2c1=O	Salmonella enterica	microbial growth, broth dilution	PARATYPHI	24 h	MIC	107 µM
CC(/C=C/C(O)=C1/C(=O)CNC1=O)=C\[C@@H](C)[C@H]1O[C@@]2(C)O[C@H](C(=O)[C@@H]3O[C@@]32C)[C@@H]1C	Bacillus cereus	microbial growth			MIC	6.25 µM
CO/N=C(\C(=O)N[C@@H]1C(=O)N2C(C(=O)O)=C(CSc3nc(=O)c(=O)[nH]n3C)CS[C@H]12)c1csc(N)n1	Salmonella enterica	microbial growth	CHOLERAESUIS	20 h, pH 7	MIC	0.0625 µg/mL
CC(C)C[C@H](NC(=O)OCc1ccccc1)C(=O)N[C@@H](Cc1c[nH]c2ccccc12)C(=O)N[C@@H](CC(C)C)C(=O)C(=O)Nc1ccccc1	RPMI-8226	cell growth or viability, MTS		72 h	IC50	313 nM
CCn1cc(C(=O)O)c(=O)c2ccc(C)nc21	Salmonella enterica	microbial growth	CHOLERAESUIS	20 h, pH 5.5	MIC	1 µg/mL
CC1=CC[C@H]2O[C@]1(C)O[C@H]([C@H](C)/C=C(C)/C=C/C(O)=C1/C(=O)CNC1=O)[C@H]2C	Bacillus cereus	microbial growth			MIC	3.13 µM
COc1cccc(Cc2cc(C)cc(=O)n2O)c1	Cryptococcus gattii	microbial growth			MIC80	2.3 µM (≈ 0.564 µg/mL)
CC1=NN(CNC(=O)c2ccccn2)C(=O)C1=NNn1c(-c2ccccc2)nc2ccccc2c1=O	Salmonella enterica	microbial growth, broth dilution	PARATYPHI	24 h	MIC	104 µM
